The text below walks through data of ChEMBL document CHEMBL1123036, “Synthesis and antiallergic activities of 1,3-oxazolo[4,5-h]quinolines” (J Med Chem, 1985).

Molecules are shown by their SMILES. pIC50: −log10 of the molar value.

The species entered for test [1] is Rattus norvegicus. The test can be described thus: Ability to inhibit passive cutaneous anaphylaxis in rat, when compound was injected perorally. The format is functional. The essentials:
(§1)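 Rat passive cutaneous anaphylaxis: the read-out was inhibition of IgE-mediated cutaneous wheal formation after antigen challenge. Compounds were given by the route and dose stated on the line.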

For test [2], the system named is Rattus norvegicus. The test can be described thus: Percentage inhibition against passive cutaneous anaphylaxis after injecting 125 mg/kg perorally in rat. Type of test: functional. The note with it: route oral. The method in brief:
as §1

Test [3] deals with Rattus norvegicus. Briefly: Percentage inhibition against passive cutaneous anaphylaxis in rat, when injected intraperitoneally. Type of test: functional. The method in brief: as §1
The species entered for test [4] is Rattus norvegicus. The test can be described thus: (§2) In vitro ability to inhibit antigen-induced release of histamine (AIR) from rat peritoneal mast cells. The format is functional, cell-based. The method in brief: (§3)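 Peritoneal cells collected from rats by lavage, containing 5–10% mast cells. Antigen-induced histamine release was quantified radioenzymatically rather than fluorometrically: samples were incubated with [¹⁴C]methyl-S-adenosylmethionine and histamine-N-methyltransferase prepared from rat kidneys.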

The subject of test [5] is Rattus norvegicus. Briefly: Percentage inhibition against passive cutaneous anaphylaxis after injecting 10 mg/kg intraperitoneally in rat. Type of test: functional. The note with it: route intraperitoneal; for inhibition in vivo at 10 mg/kg: Rattus norvegicus, ip. The method in brief:
as §1

The test system of test [6] is Rattus norvegicus. The test can be described thus: Percentage inhibition against passive cutaneous anaphylaxis after injecting 10 mg/kg perorally in rat. The note with it: route oral. Type of test: functional. The essentials: as §1
The species named for test [7] is Rattus norvegicus. Briefly: Percentage inhibition against passive cutaneous anaphylaxis in rat, when injected perorally. Type of test: functional. The essentials:
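Rat passive cutaneous anaphylaxis, an IgE-mediated cutaneous wheal formation model; compounds given orally before antigen challenge; read-out is percent inhibition of wheal formation.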

The species entered for test [8] is Rattus norvegicus. The test is described as §2. The format is functional. The method in brief:
as §3

The subject of test [9] is Rattus norvegicus. Briefly: Percentage inhibition of 30 mg/kg compound against antigen-induced release of histamine (AIR) from rat mast cells. The format is functional.
For test [10], the species on record is Rattus norvegicus. Briefly: In vitro ability to inhibit antigen-induced release of histamine (AIR) from rat peritoneal mast cells; the compound was tested at a concentration of 50 uM. Type of test: functional, cell-based.
Test [11] relates to Rattus norvegicus. The test can be described thus: Percentage inhibition against passive cutaneous anaphylaxis after injecting 25 mg/kg perorally in rat. The format is functional. The note with it: route oral. The method in brief: as §1
For test [12], the species on record is Rattus norvegicus. Briefly: Ability to inhibit anaphylactically induced release of histamine (AIR) from rat peritoneal mast cells. Type of test: functional, cell-based. The method in brief:
as §3

For test [13], the species on record is Rattus norvegicus. The test can be described thus: Ability to inhibit passive cutaneous anaphylaxis in rat, when compound was injected perorally. Type of test: functional. The essentials:
as §1

The test system of test [14] is Rattus norvegicus. Briefly: Ability to inhibit passive cutaneous anaphylaxis in rat, when compound was injected intraperitoneally. Type of test: functional. The note with it: ip. The method in brief:
as §1

The species entered for test [15] is Rattus norvegicus. Briefly: In vitro ability to inhibit antigen-induced release of histamine (AIR) from rat peritoneal mast cells. The format is functional. The essentials: (§4)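 Rat peritoneal cells were collected by lavage and contained 5–10% mast cells. Histamine was measured by a radioenzymatic method instead of fluorometry, because some test agents fluoresce. Samples were incubated with [¹⁴C]methyl-S-adenosylmethionine and histamine-N-methyltransferase prepared from rat kidneys.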

Test [16] is filed under the species Rattus norvegicus. Briefly: In vitro ability to inhibit antigen-induced release of histamine (AIR) from rat mast cells. The format is functional, cell-based. The essentials:
as §4

The test system of test [17] is Rattus norvegicus. Briefly: Ability to inhibit passive cutaneous anaphylaxis in rat, when compound was injected intraperitoneally. The format is functional. Conditions: ip. The essentials:
as §1

Test [18] relates to Rattus norvegicus. The test can be described thus: Ability to inhibit passive cutaneous anaphylaxis in rat, when […] injected perorally. The format is functional. Conditions: route oral. The method in brief:
as §1

For test [19], the species on record is Rattus norvegicus. Briefly: In vitro ability to inhibit antigen-induced release of histamine (AIR) from rat mast cells; histamine release was assayed by a radioenzymatic method. The format is functional, cell-based. The essentials: as §4

In the test filed under Rattus norvegicus [1], `Cn1c(=O)oc2c3ncccc3c(Cl)cc21` had an ED50 of 102 mg/kg. Besides, at 125 mg/kg the inhibition in vivo in the test on Rattus norvegicus [2] was 51%.

In the test on Rattus norvegicus [3], `Clc1cc2nc(C(Cl)(Cl)Cl)oc2c2ncccc12` registered an Inhibition of 28%. The compound further gave a pIC50 in the test filed under Rattus norvegicus [4] of 7.52.

For `O=C(O)c1nc2cc(Cl)c3cccnc3c2o1`, 10 mg/kg produced 47% inhibition in vivo with Rattus norvegicus [5].

On to `Clc1cc2ncoc2c2ncccc12`, for which the inhibition in vivo at 10 mg/kg with Rattus norvegicus [6] was determined as 28%.

The compound `CCOC(=O)Cc1nc2cc(Cl)c3cccnc3c2o1` came in with an inhibition in vivo at 10 mg/kg with Rattus norvegicus [5] of 9%.

On to `CCOC(=O)c1nc2cc(Cl)c3cccnc3c2o1`, for which, in the test with Rattus norvegicus [5], the inhibition in vivo at 10 mg/kg came to 59%. In the test listed under Rattus norvegicus [4], this compound had a pIC50 of 7.00.

`O=C(/C=C/c1ccccc1)n1c(=O)oc2c3ncccc3c(Cl)cc21`: the values for the Inhibition in the test filed under Rattus norvegicus [7] and in the test listed under Rattus norvegicus [8] were 0% and 18%, respectively.

In the case of `COc1ccccc1C(=O)n1c(=O)oc2c3ncccc3c(Cl)cc21`, the results for the Inhibition in the test listed under Rattus norvegicus [7] and in the test filed under Rattus norvegicus [8] were 34% and 16%, respectively.

As to `Clc1cc2nc(-c3ccccc3)oc2c2ncccc12`, the inhibition in vivo at 10 mg/kg in the test on Rattus norvegicus [6] came out at 3%. In the test with Rattus norvegicus [9], the inhibition in vivo at 30 mg/kg was < 30%.

`Oc1nc2cc(Cl)c3cccnc3c2o1` displayed a % inhibition in the test filed under Rattus norvegicus [10] of 18%. The compound further registered an inhibition in vivo at 125 mg/kg in the test with Rattus norvegicus [2] of 14%.

As to `Oc1nc2ccc3cccnc3c2o1`, in the test on Rattus norvegicus [11], at 25 mg/kg the inhibition in vivo was 0%.

For the compound `COc1ccccc1NC(=O)Oc1cccc2cccnc12`, in the test listed under Rattus norvegicus [12], the pIC50 is 5.70.

For `CC(=O)n1c(=O)oc2c3ncccc3c(Cl)cc21`, the Inhibition in the test filed under Rattus norvegicus [7] is 15%.

With `CC(=O)n1c(=O)oc2c3ncccc3ccc21`, the ED50 in the test listed under Rattus norvegicus [13] worked out at 4 mg/kg; in the test on Rattus norvegicus [14], 10 mg/kg. In the test listed under Rattus norvegicus [15], the Inhibition is reported as <30%.

In the test listed under Rattus norvegicus [7], `CCOC(=O)n1c(=O)oc2c3ncccc3c(Cl)cc21` came in with an Inhibition of 43%.

The compound `O=C([O-])c1cc(=O)c2c(OCC(O)COc3cccc4oc(C(=O)[O-])cc(=O)c34)cccc2o1.[Na+].[Na+]` [CROMOLYN SODIUM] showed a pIC50 in the test listed under Rattus norvegicus [16] of 5.52. The compound further gave an ED50 with Rattus norvegicus [17] of 6 mg/kg.

`O=C([O-])c1nc2cc(Cl)c3cccnc3c2o1.[Na+]`: the Inhibition in the test with Rattus norvegicus [5] is 51%. In addition, in the test filed under Rattus norvegicus [4], the pIC50 is 6.52.

`CN(C)C(=O)n1c(=O)oc2c3ncccc3c(Cl)cc21`: in the test filed under Rattus norvegicus [8], the Inhibition was found to be 0%.

With `Cc1nc2cc(Cl)c3cccnc3c2o1`, 10 mg/kg produced 15% inhibition in vivo with Rattus norvegicus [6]. Moreover, in the test listed under Rattus norvegicus [4], the pIC50 is 4.48.

In the test with Rattus norvegicus [5], `COC(=O)c1nc2cc(Cl)c3cccnc3c2o1` [QUAZOLAST] had an inhibition in vivo at 10 mg/kg of 100%. Besides, the ED50 with Rattus norvegicus [17] is 0.1 mg/kg; in the test with Rattus norvegicus [18] it was 0.5 mg/kg. For the same compound, the pIC50 in the test listed under Rattus norvegicus [19] was 6.52.
